The source made the active and inactive calls. The calls are words filed in the database; no cut-off is given here. Where a SMILES comes first, the peptide text is derived from it.
What was measured:
[1] = target: T1, Motilin receptor (Oryctolagus cuniculus, UniProt A5A4K8); assay: Displacement of [125I]motilin from MTL receptor in rabbit duodenum homogenate
In short: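 Tissue homogenate incubated at 25 °C with 25 pM [¹²⁵I]motilin for 120 min. Stopped with ice-cold buffer, then bound and free ligand separated by centrifugation at 1500g for 5 min. Pellet washed with ice-cold buffer and counted by gamma counter. IC₅₀ is the concentration displacing 50% of ¹²⁵I-motilin binding.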

[2] = Apparent permeability across human Caco-2 cells at pH 6.8; type: ADME, cell-based; details: Caco-2, pH 6.8
[3] = target: T1, Motilin receptor; assay: Antagonist activity at MTL receptor in rabbit duodenum homogenate; type: functional, tissue-based; details: read-out: pA2 (converted)
[4] = Metabolic stability in rat liver S9 fraction assessed as compound remaining after 30 mins; type: ADME, subcellular; details: read-out: Stability
In short: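 Compound incubated with rat liver S-9 for 30 min at 37 °C. Stability is expressed as residual % of compound.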

[5] = test system: Canis familiaris; assay: Suppression of MTL receptor-mediated motilin-induced gastric motility in conscious dog 5 mg/kg administered 30 mins before motilin challenge; type: functional, organism-based; parameters: dose 5 mg/kg; details: Canis lupus familiaris; Stomach
[6] = Oral bioavailability in rat at 10 mg/kg; type: ADME, organism-based; details: in vivo
[7] = test system: Canis familiaris; assay: Suppression of MTL receptor-mediated motilin-induced colonic motility in conscious dog 5 mg/kg administered 30 mins before motilin challenge; type: functional, organism-based; parameters: dose 5 mg/kg; details: Canis lupus familiaris

T1 sequence (A5A4K8 whole entry): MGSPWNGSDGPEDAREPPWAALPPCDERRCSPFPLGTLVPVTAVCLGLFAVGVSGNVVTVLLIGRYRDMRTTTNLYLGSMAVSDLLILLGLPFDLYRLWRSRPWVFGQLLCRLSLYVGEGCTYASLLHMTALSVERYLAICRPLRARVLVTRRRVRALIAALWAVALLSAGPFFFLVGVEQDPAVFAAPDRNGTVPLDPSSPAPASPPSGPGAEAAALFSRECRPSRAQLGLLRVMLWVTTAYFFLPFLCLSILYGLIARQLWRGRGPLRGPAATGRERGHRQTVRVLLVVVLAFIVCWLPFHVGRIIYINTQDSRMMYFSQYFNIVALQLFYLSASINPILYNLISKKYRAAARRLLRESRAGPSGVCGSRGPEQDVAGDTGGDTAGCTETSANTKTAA

Compound	IC50 [1] [nM]	Papp [2] [×10⁻⁶ cm/s]	Kb [3] [nM]	remaining at 0.5 h [4] [%]	Activity [5]	bioavailability [6] [%]	Activity [7]
CC(C)[C@@H](C(=O)N[C@H](C)Cc1ccc(O)c(C(C)(C)C)c1)N(C)C(=O)[C@@H](N)Cc1ccccc1	1.9	12.1	3.98	100	Active	65	Active
CC(C)(C)c1cc(C[C@@H]2NC(=O)[C@@H](NC(=O)[C@@H](N)Cc3ccccc3)CCCCCC(=O)CCNC2=O)ccc1O	12	–	39.8	–	–	–	–
C[C@H](NC(=O)[C@@H](N)Cc1ccccc1)C(=O)N[C@@H](Cc1ccc(O)c(C(C)(C)C)c1)C(N)=O (HELM PEPTIDE1{F.A.[CC(C)(C)c1cc(C[C@H](N[*:1])C(=O)[*:2])ccc1O].[am]}$$$$V2.0)	185	–	> 1000	–	–	–	–
CC(C)(C)c1cc(C[C@H](NC(=O)[C@H](Cc2ccccc2)NC(=O)[C@@H](N)Cc2ccccc2)C(N)=O)ccc1O (HELM PEPTIDE1{F.F.[CC(C)(C)c1cc(C[C@H](N[*:1])C(=O)[*:2])ccc1O].[am]}$$$$V2.0)	6	–	63.1	–	–	–	–
CC(C)C[C@H](NC(=O)[C@@H](N)Cc1ccccc1)C(=O)N[C@@H](Cc1ccc(O)c(C(C)(C)C)c1)C(N)=O (HELM PEPTIDE1{F.L.[CC(C)(C)c1cc(C[C@H](N[*:1])C(=O)[*:2])ccc1O].[am]}$$$$V2.0)	27	–	50.1	–	–	–	–
CC(C)[C@H](NC(=O)[C@@H](N)Cc1ccccc1)C(=O)N[C@@H](Cc1ccc(O)c(C(C)(C)C)c1)C(N)=O (HELM PEPTIDE1{F.V.[CC(C)(C)c1cc(C[C@H](N[*:1])C(=O)[*:2])ccc1O].[am]}$$$$V2.0)	46	–	126	–	–	–	–
CC(C)[C@H](NC(=O)[C@@H](N)Cc1ccccc1)C(=O)N(C)[C@@H](Cc1ccc(O)c(C(C)(C)C)c1)C(N)=O (HELM PEPTIDE1{F.V.[CN([C@@H](Cc1ccc(O)c(C(C)(C)C)c1)C(=O)[*:2])[*:1]].[am]}$$$$V2.0)	24	–	63.1	7	–	–	–
CC(C)(C)c1cc(C[C@H](NC(=O)[C@@H](NC(=O)[C@@H](N)Cc2ccccc2)c2ccccc2)C(N)=O)ccc1O (HELM PEPTIDE1{F.[Phg].[CC(C)(C)c1cc(C[C@H](N[*:1])C(=O)[*:2])ccc1O].[am]}$$$$V2.0)	12	–	15.8	–	–	–	–
CC(C)[C@@H](C(=O)N[C@@H](Cc1ccc(O)c(C(C)(C)C)c1)C(N)=O)N(C)C(=O)[C@@H](N)Cc1ccccc1 (HELM PEPTIDE1{F.[meV].[CC(C)(C)c1cc(C[C@H](N[*:1])C(=O)[*:2])ccc1O].[am]}$$$$V2.0)	1.1	–	12.6	69	–	6	–
CC(C)[C@@H](C(=O)N(C)[C@@H](Cc1ccc(O)c(C(C)(C)C)c1)C(N)=O)N(C)C(=O)[C@@H](N)Cc1ccccc1 (HELM PEPTIDE1{F.[meV].[CN([C@@H](Cc1ccc(O)c(C(C)(C)C)c1)C(=O)[*:2])[*:1]].[am]}$$$$V2.0)	4.3	2.31	2.51	80	Active	30	Active

Source: ChEMBL document CHEMBL1137004, “Discovery of novel motilin antagonists: Conversion of tetrapeptide leads to orally available peptidomimetics” (Bioorg Med Chem Lett, 2009)
